Experimental data from ChEMBL document CHEMBL1132156, “Synthesis and structure-activity relationships of potential anticancer agents: alkylcarbamates of 3-(9-acridinylamino)-5-hydroxymethylaniline” (J Med Chem, 1999).
pIC50: −log10 of the molar value.

Columns and labels:
[1] = test system: HL-60; assay: In vitro growth inhibition against human leukemia HL-60 cell line; assay type: functional, cell-based
Method in brief: (§1)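 HL-60 cells were seeded at 5×10^4 cells/mL in RPMI 1640 with 10% heat-inactivated FBS, penicillin and streptomycin, at 37 °C in 5% CO2. Cells were exposed for 72 h to six or seven drug concentrations, run in duplicate. Viability was read by XTT-tetrazolium microculture absorbance, and IC50 was derived from median-effect plot analysis.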

[2] = test system: Mus musculus; assay: […] anticancer activity against B6D2F-1 mice bearing P388 leukemia measured by the average weight change(g) after day 11 at an intravenous dose of 30(mg/kg).; assay type: functional
Method in brief: (§2)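 Male B6D2F1 mice (8 weeks old, 20–25 g) were implanted iv on day 0 with P388/0 ascites cells (0.2 mL; ascites:saline 1.10), which grew in the liver. Drug was given iv via the tail vein, Q2Dx5, on days 1, 3, 5, 7 and 9. Groups had 4–5 mice. Day 1 value is mean body weight; later days are weight change.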

[3] = test system: Mus musculus; assay: […] anticancer activity against B6D2F-1 mice bearing P388 leukemia measured by the average weight change(g) after day 9 at an intravenous dose of 22(mg/kg).; assay type: functional
Method in brief: (§3)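 Male B6D2F1 mice (8 weeks old, 20–25 g) were implanted iv on day 0 with P388/0 ascites cells (0.2 mL; ascites:saline = 1.10). Tumor grew in the liver. Drug was given iv via the tail vein, Q2Dx5, on days 1, 3, 5, 7 and 9. Body weight was recorded on days 1, 7, 9 and 11 and reported as the average change (g).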

[4] = test system: Mus musculus; assay: […] anticancer activity against 5 B6D2F-1 mice bearing P388 leukemia measured by the toxicity death at an intravenous dose of 16(mg/kg)..; assay type: organism-based; conditions: in vivo
Method in brief: (§4)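 Male B6D2F1 mice, 8 weeks old, 20–25 g. P388/0 ascites cells (0.2 mL, ascites:saline 1.10) were implanted iv on day 0, and the tumor grew in the liver. Drug was given iv by tail vein on days 1, 3, 5, 7 and 9 (Q2Dx5), with 4–5 mice per group. Survival time was scored as 8 a.m. (0.0), 1 p.m. (0.25) or 5 p.m. (0.5) deaths. %ILS was averaged against untreated controls, and toxic deaths were counted.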

[5] = test system: Mus musculus; assay: […] anticancer activity against B6D2F-1 mice bearing P388 leukemia measured by the average weight change(g) after day 7 at an intravenous dose of 22(mg/kg).; assay type: functional; method in brief: as §2
[6] = test system: Mus musculus; assay: […] anticancer activity against B6D2F-1 mice bearing P388 leukemia measured by the Average survival time(days) at an intravenous dose of 22(mg/kg).; assay type: functional; method in brief: as §4
[7] = test system: Mus musculus; assay: […] anticancer activity against B6D2F-1 mice bearing P388 leukemia measured by the average body weight(g) after day 1 at an intravenous dose of 22(mg/kg).
[8] = test system: Mus musculus; assay: […] anticancer activity against 4 B6D2F-1 mice bearing P388 leukemia measured by the toxicity death at an intravenous dose of 30(mg/kg).; assay type: organism-based; conditions: in vivo; method in brief: as §4
[9] = test system: Mus musculus; assay: […] anticancer activity against B6D2F-1 mice bearing P388 leukemia measured by the increase in lifespan at an intravenous dose of 30(mg/kg).; assay type: functional; method in brief: as §4
[10] = test system: Mus musculus; assay: […] anticancer activity against B6D2F-1 mice bearing P388 leukemia measured by the Average survival time(days) at an intravenous dose of 30(mg/kg).; assay type: functional; method in brief: as §4
[11] = test system: Mus musculus; assay: […] anticancer activity against B6D2F-1 mice bearing P388 leukemia measured by the average body weight(g) after day 1 at an intravenous dose of 16(mg/kg).
[12] = test system: Mus musculus; assay: […] anticancer activity against B6D2F-1 mice bearing P388 leukemia measured by the increase in lifespan at an intravenous dose of 16(mg/kg)..; assay type: functional; method in brief: as §4
[13] = test system: Mus musculus; assay: […] anticancer activity against B6D2F-1 mice bearing P388 leukemia measured by the average weight change(g) after day 11 at an intravenous dose of 22(mg/kg).; assay type: functional; method in brief: as §2
[14] = test system: Mus musculus; assay: […] anticancer activity against B6D2F-1 mice bearing P388 leukemia measured by the average weight change(g) after day 9 at an intravenous dose of 16(mg/kg).; assay type: functional; method in brief: as §3
[15] = test system: HL-60; assay: In vitro inhibition of human leukemic HL-60 cell growth in culture; assay type: functional, cell-based; method in brief: as §1
[16] = test system: Mus musculus; assay: […] anticancer activity against B6D2F-1 mice bearing P388 leukemia measured by the average weight change(g) after day 7 at an intravenous dose of 30(mg/kg).; assay type: functional; method in brief: as §3
[17] = test system: Mus musculus; assay: […] anticancer activity against B6D2F-1 mice bearing P388 leukemia measured by the average weight change(g) after day 7 at an intravenous dose of 16(mg/kg).; assay type: functional; method in brief: as §2
[18] = test system: Mus musculus; assay: […] anticancer activity against B6D2F-1 mice bearing P388 leukemia measured by the average weight change(g) after day 9 at an intravenous dose of 30(mg/kg).; assay type: functional; method in brief: as §3
[19] = test system: Mus musculus; assay: […] anticancer activity against 5 B6D2F-1 mice bearing P388 leukemia measured by the toxicity death at an intravenous dose of 22(mg/kg).; assay type: organism-based; conditions: in vivo; method in brief: as §4
[20] = test system: Mus musculus; assay: […] anticancer activity against B6D2F-1 mice bearing P388 leukemia measured by the average body weight(g) after day 1 at an intravenous dose of 30(mg/kg).
[21] = test system: Mus musculus; assay: […] anticancer activity against B6D2F-1 mice bearing P388 leukemia measured by the average weight change(g) after day 11 at an intravenous dose of 16(mg/kg).; assay type: functional; method in brief: as §2
[22] = test system: Mus musculus; assay: […] anticancer activity against B6D2F-1 mice bearing P388 leukemia measured by the average survival time(days) at an intravenous dose of 16(mg/kg)..; assay type: functional; method in brief: as §4
[23] = test system: Mus musculus; assay: […] anticancer activity against B6D2F-1 mice bearing P388 leukemia measured by the increase in lifespan at an intravenous dose of 22(mg/kg).; assay type: functional; method in brief: as §4
[24] = test system: Mus musculus; assay: […] anticancer activity against B6D2F-1 mice bearing P388 leukemia measured by the average weight change(g) after day 7 at an intravenous dose of 8(mg/kg).; assay type: functional; method in brief: as §3
[25] = test system: Mus musculus; assay: […] anticancer activity against B6D2F-1 mice bearing P388 leukemia measured by the Average survival time(day+/-SD) at an intravenous dose of 12(mg/kg).; assay type: functional; method in brief: as §4
[26] = test system: Mus musculus; assay: […] anticancer activity against B6D2F-1 mice bearing P388 leukemia measured by the average weight change(g) after day 9 at an intravenous dose of 8(mg/kg).; assay type: functional; method in brief: as §3
[27] = test system: Mus musculus; assay: […] anticancer activity against B6D2F-1 mice bearing P388 leukemia measured by the average weight change(g) after day 9 at an intravenous dose of 12(mg/kg).; assay type: functional; method in brief: as §3
[28] = test system: Mus musculus; assay: […] anticancer activity against B6D2F-1 mice bearing P388 leukemia measured by the average weight change(g) after day 11 at an intravenous dose of 12(mg/kg).; assay type: functional; method in brief: as §2
[29] = test system: Mus musculus; assay: […] anticancer activity against B6D2F-1 mice bearing P388 leukemia measured by the increase in lifespan(%) at an intravenous dose of 12(mg/kg).; assay type: functional; method in brief: as §4
[30] = test system: Mus musculus; assay: […] anticancer activity against B6D2F-1 mice bearing P388 leukemia measured by the average body weight(g) after day 1 at an intravenous dose of 8(mg/kg).
[31] = test system: Mus musculus; assay: […] anticancer activity against B6D2F-1 mice bearing P388 leukemia measured by the average body weight(g) after day 1 at an intravenous dose of 18(mg/kg).
[32] = test system: Mus musculus; assay: […] anticancer activity against B6D2F-1 mice bearing P388 leukemia measured by the average body weight(g) after day 1 at an intravenous dose of 12(mg/kg).
[33] = test system: Mus musculus; assay: […] anticancer activity against B6D2F-1 mice bearing P388 leukemia measured by the increase in lifespan(%) at an intravenous dose of 18(mg/kg).; assay type: functional; method in brief: as §4
[34] = test system: Mus musculus; assay: […] anticancer activity against B6D2F-1 mice bearing P388 leukemia measured by the increase in lifespan(%) at an intravenous dose of 8(mg/kg)..; assay type: functional; method in brief: as §4
[35] = test system: Mus musculus; assay: […] anticancer activity against B6D2F-1 mice bearing P388 leukemia measured by the Average survival time(day+/-SD) at an intravenous dose of 18(mg/kg).; assay type: functional; method in brief: as §4
[36] = test system: Mus musculus; assay: […] anticancer activity against B6D2F-1 mice bearing P388 leukemia measured by the average weight change(g) after day 11 at an intravenous dose of 8(mg/kg).; assay type: functional; method in brief: as §2
[37] = test system: Mus musculus; assay: […] anticancer activity against B6D2F-1 mice bearing P388 leukemia measured by the average survival time(day+/-SD) at an intravenous dose of 8(mg/kg)..; assay type: functional; method in brief: as §4
[38] = test system: Mus musculus; assay: […] anticancer activity against B6D2F-1 mice bearing P388 leukemia measured by the average weight change(g) after day 7 at an intravenous dose of 12(mg/kg).; assay type: functional; method in brief: as §2
[39] = test system: Mus musculus; assay: […] anticancer activity against B6D2F-1 mice bearing P388 leukemia measured by the average weight change(g) after day 7 at an intravenous dose of 18(mg/kg).; assay type: functional; method in brief: as §2

Compound: CCOC(=O)Nc1cc(CO)cc(Nc2c3cccc(C)c3nc3c(C(=O)NCCN(C)C)cccc23)c1
- pIC50 [1]: 8.64

Compound: Nc1cc(CO)cc(Nc2c3ccccc3nc3ccccc23)c1
- Average weight change [2]: -0.2 g
- Average weight change [3]: -1.5 g
- Toxicity related death [4]: 0
- Average weight change [5]: -1.3 g
- Average survival [6]: 21.1 days
- Body weight [7]: 23.8 g
- Toxicity related death [8]: 0
- Increase in life-span [9]: 240%
- Average survival [10]: 21.8 days
- Body weight [11]: 23.3 g
- Increase in life-span [12]: 133%
- Average weight change [13]: -2.8 g
- Average weight change [14]: -0.5 g
- pIC50 [15]: 7.57
- Average weight change [16]: 0.2 g
- Average weight change [17]: 0.8 g
- Average weight change [18]: -0.1 g
- Toxicity related death [19]: 0
- Body weight [20]: 22.6 g
- Average weight change [21]: -2.1 g
- Average survival [22]: 14.9 days
- Increase in life-span [23]: 230%

Compound: COc1cc(NS(C)(=O)=O)ccc1Nc1c2ccccc2nc2ccccc12 [AMSACRINE]
- Average weight change [24]: 0.1 g
- Average survival [25]: 14.1 days
- Average weight change [26]: -2.1 g
- Average weight change [27]: -1.4 g
- Average weight change [28]: -3.2 g
- Increase in life-span [29]: 120%
- Body weight [30]: 22.8 g
- Body weight [31]: 24.5 g
- Body weight [32]: 22.7 g
- Increase in life-span [33]: 19%
- Increase in life-span [34]: 91%
- Average survival [35]: 7.6 days
- Average weight change [36]: -3.8 g
- Average survival [37]: 12.2 days
- Average weight change [38]: -0.7 g
- Average weight change [39]: -4.3 g
